# High-throughput results: PubChem BioAssay, The Scripps Research Institute Molecular Screening Center
# M4 antag: antagonists of human muscarinic M4 receptor (CHRM4). P08173. CHO-hM4 cells, ACh EC80, Fluo-8 calcium fluorescence. inhibition, % at 3 µM. 0.73% of 360,000 active;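 active = inhibition above its plate's cutoff, the mean inhibition of sample wells plus 3 SD, cut at about 27% in these data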;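 also: 0% = acetylcholine EC80 with DMSO and 100% = DMSO without agonist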
# Target sequence (P08173 whole entry, looked up): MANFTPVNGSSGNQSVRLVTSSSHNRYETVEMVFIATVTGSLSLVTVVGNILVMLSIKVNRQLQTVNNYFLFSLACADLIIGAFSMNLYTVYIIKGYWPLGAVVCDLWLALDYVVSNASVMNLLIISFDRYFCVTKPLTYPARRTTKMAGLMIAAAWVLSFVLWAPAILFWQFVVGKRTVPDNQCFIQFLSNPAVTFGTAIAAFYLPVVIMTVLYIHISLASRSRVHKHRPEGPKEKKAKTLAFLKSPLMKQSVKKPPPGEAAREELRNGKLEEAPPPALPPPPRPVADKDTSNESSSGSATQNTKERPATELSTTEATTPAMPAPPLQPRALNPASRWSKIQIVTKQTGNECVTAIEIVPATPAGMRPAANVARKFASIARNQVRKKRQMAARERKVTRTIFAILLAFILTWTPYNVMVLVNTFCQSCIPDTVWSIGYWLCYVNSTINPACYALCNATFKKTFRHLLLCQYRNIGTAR
# M4 ag: agonists of human muscarinic M4 receptor (CHRM4); 0.14% of 360,000 active; P08173; activation, % at 3 µM; CHO-K1 hM4/Gqi5, Fluo-8 calcium fluorescence; vehicle 0%, full acetylcholine response 100%;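 active = activation above the run mean over all test wells plus 3 SD, cut at about 32% in these data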;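 also: peak over basal fluorescence ratio per well then scaled between controls; 0% = DMSO wells and 100% = acetylcholine at EC100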
# M4 PAM: potentiates acetylcholine response at human M4 receptor | CHO-K1 hM4/Gqi5, Fluo-8 calcium fluorescence, ACh EC20; 0% = ACh EC20, 100% = maximal ACh | activation, % at 3 µM | 0.4% of 360,000 active | AID 624126;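 active = activation above its plate's cutoff, the mean activation of sample wells plus 3 SD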
# CHRM5 antagonist: CHRM5 antagonism in calcium assay. P08912. CHO-hM5 cells, Fluo-8 calcium fluorescence, ACh EC80. inhibition, % at 3 µM. 0.59% of 360,000 active;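 active = inhibition above a per-plate cutoff, the mean of that plate's test compounds plus 3 SD, cut at about 27% in these data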;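 also: 0% = acetylcholine EC80 with DMSO and 100% = DMSO without agonist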
# M5 PAM: potentiates acetylcholine response at human M5 receptor; 0.3% of 360,000 active; activation, % at 3 µM; CHO-K1 hM5, Fluo-8 calcium, ACh EC20 PAM; 0% = ACh EC20, 100% = ACh EC100; P08912;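 active = activation above the run cutoff, the mean activation of all test compounds plus 3 SD, cut at about 18% in these data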
#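 System: CHO-K1 cell line with stable human muscarinic M5 receptor expression | Also added: EC20 acetylcholine as agonist stimulus | Compound: One concentration, 3 µM final (nominal) | Timing: Fluo-8 loading 80 min at 37 °C plus 30 min room temperature | Measured by: Fluo-8 calcium dye fluorescence, kinetic read | Read-out basis: % activation, ACh-normalized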
# CHRM5 agonist: CHRM5 agonism in calcium assay; P08912; CHO-K1 hM5 cells, Fluo-8 calcium fluorescence; 0% DMSO wells, 100% maximal acetylcholine response; activation, % at 3 µM; 0.19% of 360,000 active; AID 624037;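 active = activation above the run's mean over test compounds plus 3 SD, cut at about 23% in these data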;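 also: signal is peak over basal fluorescence ratio across the kinetic read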
# Starred values were filed as active, the others as inactive. Compounds with a hit are over-represented: about 1.8% of the library has one in this group of screens.
SMILES,M4 antag,M4 ag,M4 PAM,CHRM5 antagonist,M5 PAM,CHRM5 agonist
COc1ccc(C(=O)Oc2ccc3oc(=O)sc3c2)cc1,57.6*,5.2,-22.8,8.6,-0.6,0.7
O=C(NCc1ccccc1)c1cc(C2COCCN2C(=O)C/C=C/c2ccccc2)on1 (stereo not given),-6.6,5.2,-1.9,-2.5,4.6,1.7
CN1C(=O)S/C(=C\c2ccc(-n3cncn3)cc2)C1=O,-4.9,1.6,4.1,-13.4,21.0*,3.7
CCOC(=O)c1cc(-c2ccccc2)nn1CCC#N,-4.1,0.5,3.6,3.0,3.6,1.8
COc1cccc(CNc2nc3cc(-c4ccc(C(=O)N5CCN(C)CC5)cc4)sc3c(=O)n2C)c1,-13.7,4.5,3.7,-5.8,0.1,-0.8
COc1ccc(CNC(=O)c2sc(=O)n(Cc3ccc(-c4ccccc4)cc3)c2C)cc1OC,-1.4,21.2,-4.5,30.2*,-23.8,7.5
Cn1nnnc1SCC(=O)Nc1ccccc1[N+](=O)[O-],-7.8,0.9,5.1,-3.9,2.5,-4.2
CC(C)C[C@H]1CN(CCCC[C@@H]2CNC(=O)C(=O)N2CC2CCCCC2)C(=O)C(=O)N1CC1CCCCC1,-5.2,-0.5,10.9,4.6,-2.1,0.1
COC(=O)C1CCN(Cc2ccc(C)cc2)CC1,-2.1,0.4,2.5,4.8,-3.9,-3.3
CCOc1ccc(S(=O)(=O)N2CCC(C(=O)OC(C)C(=O)N3CCOCC3)CC2)cc1 (stereo not given),-6.4,-0.4,10.7,6.0,2.3,-2.3
COc1cccc(CNC(=O)CN(C)S(=O)(=O)c2cnc[nH]2)c1,-14.0,0.9,4.3,-10.8,19.7*,0.4
CC(C)(C)c1ccc(-n2ncc3c2CCCC3NC(=O)CN2CCCCC2=O)cc1 (stereo not given),1.2,3.0,-1.9,-14.9,8.4,1.1
CC(=O)Nc1ccc(CN2CCN(C3CCCCC3)C(CCO)C2)cc1 (stereo not given),14.9,-0.1,-34.7,6.8,-4.5,-14.1
CC1=CC(C)(C)N2C(=O)C(=Nc3ccc(O)cc3)c3cccc1c32,25.6,-0.4,22.7,5.1,6.3,38.0*
Cc1cc(C)nc(NS(=O)(=O)c2ccc(NC(=O)C(C)C)cc2)n1,61.9*,-2.6,-12.2,6.5,4.1,2.8
Cc1c(C2(O)CCCCC2)[nH]c2cnccc12,-11.9,1.8,5.7,6.6,2.0,-11.5
Cc1[nH]c2ccccc2c1CCNS(=O)(=O)c1ccc(S(N)(=O)=O)cc1,-10.2,2.0,15.9*,4.4,12.9,-1.4
Cc1ccc(-n2c(C)nn(CCOc3ccccc3)c2=O)cc1,-8.2,1.5,4.8,4.8,2.6,-3.7
N#Cc1cc(C(=O)c2cc(F)ccc2O)cn(-c2nccs2)c1=O,20.5,96.5*,-43.4,29.4*,-22.8,61.7*
CCN(CC)CCN(C(=O)c1ccc2ccccc2c1)c1nc2ccc(F)cc2s1,-6.8,1.1,17.6*,1.1,0.7,-5.9
COC(=O)c1ccc(/C=C/c2c(-c3ccc(OC)cc3)oc3ccccc23)cc1,4.8,0.9,25.8*,-6.4,4.5,3.4
O=C(C1CCC(C(=O)N2CCc3ccccc32)CC1)N1CCc2ccccc21 (stereo not given),-3.5,-0.2,-2.3,-1.4,-0.9,-4.3
COc1ccc(C2=CC(=O)CC(c3ccc(OC)cc3)C2)cc1 (stereo not given),-1.0,1.7,-1.1,29.1*,-14.3,-7.3
O=C1NC[C@H](Cc2ccccc2)N(CC2CCN(CC3CCCC3)CC2)C1=O,-8.8,0.4,5.1,-3.3,0.3,1.8
C(=Cc1c[nH]c2ccccc12)c1ccc2ccccc2n1,0.7,35.9*,-9.8,8.2,-7.1,19.5
SMILES,M4 antag,M4 ag,M4 PAM,CHRM5 antagonist,M5 PAM,CHRM5 agonist
O=C(COc1ccc([N+](=O)[O-])cc1)Nc1ccccc1C(=O)NC1CC1,-5.2,0.6,4.5,-0.6,5.0,-1.1
Nc1c(C(=O)c2ccc(Cl)cc2)sc2nc3c(cc12)CCC3,9.8,1.4,23.0*,6.8,-1.7,-1.8
COc1ccc(-c2noc(-c3csc([C@@H]4O[C@H](CO)[C@H](O)[C@H](O)[C@H]4O)n3)n2)cc1OC,-8.5,0.2,5.1,1.6,-2.2,0.9
Cc1sc2ncnc(N3CCC(C(=O)Nc4ccc(OC(F)F)c(Cl)c4)CC3)c2c1C,-2.7,1.4,13.1,11.4,-2.8,0.1
CCNC(=O)C1(C)CCCN(C(=O)c2oc3ccccc3c2C)C1 (stereo not given),-7.7,-0.8,2.6,-5.9,-0.2,1.0
O=C1OC(Sc2ccccc2)(c2ccccc2)c2ccccc21 (stereo not given),4.7,3.6,-6.9,7.1,-24.3,-8.4
CCc1ccc(/C=C2\Oc3c(ccc(O)c3CN3CCN(CCO)CC3)C2=O)cc1,-7.4,1.3,6.7,11.6,-7.6,-2.2
O=C(Nc1nc(-c2ccccc2)cs1)c1ccccc1NS(=O)(=O)c1ccc(F)cc1,31.0*,16.4,-14.0,42.1*,-20.0,7.8
Cc1nc2scc(-c3ccccc3)c2c(=O)o1,-8.7,0.5,5.2,10.9,23.3*,-2.4
Cc1cccc(C)c1C(OCCN(C)C)C1CCCCC1 (stereo not given),77.0*,5.3,-19.7,100.4*,-19.0,-8.6
Cc1ccc(CNc2ncc(-c3ccc4c(c3)OCO4)n2C)cc1,28.0*,0.0,-27.9,5.0,-12.2,-6.9
CC(C)CCN1C(=O)c2ccccc2C1C(=O)NCc1cccnc1 (stereo not given),10.4,2.1,20.9*,-9.4,2.9,-7.9
O=C(NCCN1CCN(c2cccc(Cl)c2)CC1)Nc1ccccc1,1.6,4.6,-12.8,1.3,-7.2,-3.5
O=C(OCC(=O)N(C1CCCCC1)C1CCCCC1)c1ccc(Cl)nc1,-6.8,0.5,20.4,-12.5,6.0,3.6
Cc1ccc(CN2C(=O)CCC2C(=O)NC2CC2)cc1 (stereo not given),-7.6,0.3,26.2*,-4.2,13.2,0.6
Cc1ccc(Nc2c(-c3ccc(N4CCOCC4)cc3)nc3cnccn23)cc1,10.2,0.0,11.3,-11.6,19.3*,7.0
CCn1nccc1C(=O)NC1=C(C#N)CCC1,11.7,0.6,-8.2,2.9,1.2,1.3
O=[N+]([O-])c1cc(C(F)(F)F)cc([N+](=O)[O-])c1NCCNC(=S)Nc1ccc(Cl)c(Cl)c1,30.7*,14.5,-11.4,35.5*,-24.8,10.1
CCn1c(Cl)c(C=O)s/c1=N\S(=O)(=O)c1ccccc1,73.8*,2.2,-35.1,32.7*,-17.7,-9.5
CCOc1ccc(Nc2nc3ccccc3n2C)cc1,-4.2,0.2,-17.6,12.8,-5.7,-7.7
COc1ccccc1Cc1c(-c2ccc(OC)c(OC)c2)nc2c(Cl)cc(C(F)(F)F)cn12,-8.6,-0.1,1.4,-4.9,-1.6,0.4
